Data set [1] concerns Huh-7. Kind of data set: Inhibition of NS5A in Hepatitis C virus subtype 4a infected in human HuH7 cells assessed as reduction in viral replication by luciferase reporter gene assay. Format: cell-based. Put shortly:
(§1)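 Transient replicon assay with GT1a-H77, GT1b-Con1 or chimeric replicons, electroporated into a Huh7-derived cell line. Percent inhibition of replication, read as a drop in luciferase signal, was calculated at each concentration to give EC90. Values are means of at least two experiments.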
For orientation: In a reporter assay the amount or activity of a reporter protein is the signal.

The subject of data set [2] is Huh-7. The data set can be described thus: Inhibition of NS5A in Hepatitis C virus subtype 1a infected in human HuH7 cells assessed as reduction in viral replication by luciferase reporter gene assay. Format: cell-based. A digest of the protocol:
as §1

Data set [3] deals with Huh-7. The data set can be described thus: Inhibition of NS5A in Hepatitis C virus subtype 2a infected in human HuH7 cells assessed as reduction in viral replication by luciferase reporter gene assay. Format: cell-based. A digest of the protocol: as §1
In data set [4] the test system is Huh-7. The data set can be described thus: Inhibition of NS5A in Hepatitis C virus subtype 3a infected in human HuH7 cells assessed as reduction in viral replication by luciferase reporter gene assay. The class given is cell-based. A digest of the protocol:
as §1

The test system of data set [5] is Nonstructural protein 5A (Hepatitis C virus), Q5L478 [UNDEFINED MUTATION]. The data set can be described thus: Inhibition of NS5A L31V mutant in Hepatitis C virus subtype 1a infected in human HuH7 cells assessed as reduction in viral replication by luciferase reporter gene assay. Particulars: Huh-7. The class given is cell-based. A digest of the protocol: (§2)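 NS5A resistance variants engineered into GT1a-H77 or GT1b-Con1 replicons. Each variant replicon is transfected transiently by electroporation into a Huh7-derived cell line. Percent inhibition is taken from the drop in luciferase signal at each compound concentration, and EC90 is calculated from these. Values are means of at least two experiments.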

Data set [6] deals with T1, Nonstructural protein 5A (Hepatitis C virus), Q5L478 [Y93H].
T1 sequence (whole entry): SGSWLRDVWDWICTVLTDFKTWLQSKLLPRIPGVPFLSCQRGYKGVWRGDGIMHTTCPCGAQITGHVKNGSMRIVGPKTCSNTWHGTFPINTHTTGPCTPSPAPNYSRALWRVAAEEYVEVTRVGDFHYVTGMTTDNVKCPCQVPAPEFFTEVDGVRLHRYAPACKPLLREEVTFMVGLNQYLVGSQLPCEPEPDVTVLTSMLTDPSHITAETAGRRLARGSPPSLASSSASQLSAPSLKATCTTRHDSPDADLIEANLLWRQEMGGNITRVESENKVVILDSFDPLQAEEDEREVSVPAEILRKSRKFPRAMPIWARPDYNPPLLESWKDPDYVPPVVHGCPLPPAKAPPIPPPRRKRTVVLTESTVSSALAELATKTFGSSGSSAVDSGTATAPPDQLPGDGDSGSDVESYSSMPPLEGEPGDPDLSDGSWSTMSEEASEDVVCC
The data set can be described thus: Inhibition of NS5A Y93H mutant in Hepatitis C virus subtype 1a infected in human HuH7 cells assessed as reduction in viral replication by luciferase reporter gene assay. The class given is cell-based. Particulars: Huh-7. A digest of the protocol: as §2

Data set [7] concerns Huh-7. The data set can be described thus: Inhibition of NS5A in Hepatitis C virus subtype 2b infected in human HuH7 cells assessed as reduction in viral replication by luciferase reporter gene assay. The class given is cell-based. Put shortly: as §1
The subject of data set [8] is Huh-7. Kind of data set: Inhibition of NS5A in Hepatitis C virus subtype 1b infected in human HuH7 cells assessed as reduction in viral replication by luciferase reporter gene assay. Format: cell-based. Put shortly: as §1
A short description of data set [9]: Selectivity ratio of EC90 for inhibition of NS5A in Hepatitis C virus subtype 3a infected in human HuH7 cells assessed as reduction in viral to EC90 for inhibition of NS5A in Hepatitis C virus subtype 1a. The class given is cell-based.
Data set [10] in a line: Selectivity ratio of EC90 for inhibition of NS5A in Hepatitis C virus subtype 4a infected in human HuH7 cells assessed as reduction in viral to EC90 for inhibition of NS5A in Hepatitis C virus subtype 1a. Format: cell-based. Put shortly:
(§3)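 Fold shift calculated against the GT1a EC90, using EC90 values from the luciferase replicon assay in Huh7-derived cells.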

Data set [11] is described as follows: Selectivity ratio of EC90 for inhibition of NS5A Y93H mutant in Hepatitis C virus subtype 1a infected in human HuH7 cells assessed as reduction in viral to EC90 for inhibition of NS5A in Hepatitis C virus subtype 1a. The class given is cell-based. Put shortly: (§4)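 Fold shift is calculated against the GT1a EC90. The variant EC90 comes from a transient replicon assay: the NS5A variant is introduced into a GT1a-H77 or GT1b-Con1 replicon and electroporated into Huh7-derived cells. The read-out is reduced luciferase signal. EC90s are means of at least two experiments.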

Data set [12] in a line: Selectivity ratio of EC90 for inhibition of NS5A in Hepatitis C virus subtype 2b infected in human HuH7 cells assessed as reduction in viral to EC90 for inhibition of NS5A in Hepatitis C virus subtype 1a. The class given is cell-based.
A short description of data set [13]: Selectivity ratio of EC90 for inhibition of NS5A in Hepatitis C virus subtype 1b infected in human HuH7 cells assessed as reduction in viral to EC90 for inhibition of NS5A in Hepatitis C virus subtype 1a. Format: cell-based. Put shortly: as §3
A short description of data set [14]: Selectivity ratio of EC90 for inhibition of NS5A L31V mutant in Hepatitis C virus subtype 1a infected in human HuH7 cells assessed as reduction in viral to EC90 for inhibition of NS5A in Hepatitis C virus subtype 1a. Format: cell-based. A digest of the protocol:
as §4

Data set [15] can be described thus: Clearance in male Wistar Han rats at 2 mg/kg, iv administered post overnight fasting measured upto 24 hrs by LC-MS/MS analysis. The class given is ADME, organism-based. The settings on record: rat, in vivo. Put shortly: (§5)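 Overnight-fasted male Wistar Han rats or Beagle dogs, two animals per group, 24 h study. IV in 60% PEG200 (rat 2 mg/kg, dog 1 mg/kg). PO in 10% Tween (rat 10 mg/kg, dog 5 mg/kg). Blood sampled up to 24 h, plasma separated by centrifugation, and drug measured by LC/MS. MRT reported for the IV route.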

Data set [16] can be described thus: Drug concentration in male Wistar Han rat at 10 mg/kg, po measured after 24 hrs by LC/MS analysis. The class given is ADME, organism-based. Particulars: in vivo, read-out: Drug uptake. Put shortly:
as §5

Data set [17] in a line: AUC in male Wistar Han rats at 10 mg/kg, po administered post overnight fasting measured upto 24 hrs by LC-MS/MS analysis. Format: ADME, organism-based. Further details: route oral, dose 10 mg/kg, time <=24. The settings on record: rat, in vivo. Put shortly: as §5
Data set [18] can be described thus: Oral bioavailability in male Wistar Han rat at 10 mg/kg post overnight fasting measured upto 24 hrs by LC-MS/MS analysis. Format: ADME, organism-based. The settings on record: in vivo. Put shortly: as §5
Data set [19] in a line: Half-life in male Wistar Han rats at 2 mg/kg, iv administered post overnight fasting measured upto 24 hrs by LC-MS/MS analysis. The class given is ADME, organism-based. Particulars: rat, in vivo. A digest of the protocol:
as §5

Data set [20] can be described thus: Cmax in male Wistar Han rats at 10 mg/kg, po administered post overnight fasting measured upto 24 hrs by LC-MS/MS analysis. Format: ADME, organism-based. Also on record: route oral, dose 10 mg/kg, time <=24. Particulars: rat, in vivo. A digest of the protocol: as §5

For `COC(=O)N[C@H](C(=O)N1CCC[C@H]1c1ncc(-c2ccc3c(c2)OC(c2cccc(-c4ccccc4)c2)n2c-3cc3cc(-c4cnc([C@@H]5CCCN5C(=O)[C@@H](NC(=O)OC)C(C)C)[nH]4)ccc32)[nH]1)C(C)C` (mixture of isomers), the EC90 with Huh-7 [1] stood at 0.02 nM; in the data set on Huh-7 [2] it was 0.005 nM; in the data set on Huh-7 [3] it was 0.004 nM; with Huh-7 [4], 0.3 nM; in data set [5] it was 1 nM; in data set [6], 21 nM. Further, the EC90 with Huh-7 [7] was 3.8 nM; in the data set with Huh-7 [8], 0.006 nM.

On to `COC(=O)N[C@H](C(=O)N1CCC[C@H]1c1ncc(-c2ccc3c(c2)OC(c2ccc(-c4ccccc4)cc2)n2c-3cc3cc(-c4cnc([C@@H]5CCCN5C(=O)[C@@H](NC(=O)OC)C(C)C)[nH]4)ccc32)[nH]1)C(C)C` (mixture of isomers), for which the EC90 in the data set with Huh-7 [1] was below 0.02 nM; in the data set with Huh-7 [2], below 0.02 nM; in the data set on Huh-7 [3], below 0.2 nM; with Huh-7 [4], below 0.2 nM; in data set [5], below 2 nM; in [6], 4.6 nM. Also, the EC90 in the data set with Huh-7 [7] was 2.6 nM; with Huh-7 [8] it was below 0.02 nM.

On to `COC(=O)N[C@H](C(=O)N1CCC[C@H]1c1ncc(-c2cc(F)c3c(c2)OC(c2ccc4c(c2)OCC[C@@H]4C)n2c-3cc3cc(-c4cnc([C@@H]5CCCN5C(=O)[C@@H](NC(=O)OC)C(C)C)[nH]4)ccc32)[nH]1)C(C)C` (some centres not stated), for which the EC90 turned out to be 0.003 nM with Huh-7 [1]; 0.004 nM in the data set on Huh-7 [2]; 0.01 nM in the data set with Huh-7 [4]; 0.01 nM in [5]; 0.2 nM in [6]; 0.2 nM in the data set with Huh-7 [7]. The EC90 with Huh-7 [8] was 0.002 nM. Besides, the Selectivity ratio in [9] came out at 3; in [10] it was 1; in data set [11], 50; in data set [12], 50; in data set [13], 1; in data set [14], 3.

For the compound `COC(=O)N[C@H](C(=O)N1CCC[C@H]1c1ncc(-c2cc(F)c3c(c2)OC(c2ccc4c(c2)OC(C)(C)C4)n2c-3cc3cc(-c4cnc([C@@H]5CCCN5C(=O)[C@@H](NC(=O)OC)C(C)C)[nH]4)ccc32)[nH]1)C(C)C.O=C(O)C(F)(F)F.O=C(O)C(F)(F)F` (some centres not stated), in [15], the clearance was 7 mL/min/kg. In data set [16], the concentration at 24 h was determined as 9 nM. The EC90 in the data set with Huh-7 [1] came out at 0.003 nM; with Huh-7 [2], 0.003 nM; with Huh-7 [4], 0.005 nM; in [5], 0.02 nM; in [6], 0.2 nM; in the data set with Huh-7 [7] it was 0.5 nM. The EC90 with Huh-7 [8] stood at 0.004 nM. Also, the Selectivity ratio in data set [9] turned out to be 2; in data set [10], 1; in data set [11], 67; in [12], 167; in [13] it was 1; in [14], 7. Also, the AUC at 24 h in data set [17] was 0.71 µM·h. Moreover, the bioavailability in [18] is 3%. This compound showed a half-life in [19] of 8.4 h. Moreover, the peak level in data set [20] (Cmax) was 58 nM.

With `COC(=O)N[C@H](C(=O)N1CCC[C@H]1c1ncc(-c2cc(F)c3c(c2)OC(c2ccc4c(c2)OCC[C@H]4C)n2c-3cc3cc(-c4cnc([C@@H]5CCCN5C(=O)[C@@H](NC(=O)OC)C(C)C)[nH]4)ccc32)[nH]1)C(C)C` (some centres not stated), the EC90 was determined as 0.003 nM with Huh-7 [1]; 0.004 nM in the data set with Huh-7 [2]; 0.006 nM with Huh-7 [4]; 0.007 nM in data set [5]; 0.2 nM in data set [6]; 0.2 nM with Huh-7 [7]. Also, the EC90 in the data set on Huh-7 [8] amounted to 0.002 nM. The Selectivity ratio in data set [9] came to 2; in data set [10] it was 1; in data set [11] it was 50; in data set [12], 50; in data set [13], 1; in data set [14], 2.

In data set [15], `COC(=O)N[C@H](C(=O)N1CCC[C@H]1c1ncc(-c2cc(F)c3c(c2)OC(c2ccc4c(c2)OCCC4)n2c-3cc3cc(-c4cnc([C@@H]5CCCN5C(=O)[C@@H](NC(=O)OC)C(C)C)[nH]4)ccc32)[nH]1)C(C)C.O=C(O)C(F)(F)F.O=C(O)C(F)(F)F` (some centres not stated) had a clearance of 8 mL/min/kg. The concentration at 24 h in data set [16] worked out at 17 nM. The compound also returned an AUC at 24 h in [17] of 1.35 µM·h. This compound gave a bioavailability in data set [18] of 5%. For the same compound, in data set [19], the half-life is 5.8 h. In data set [20], the Cmax amounted to 86 nM.

A word on the EC90: it is the concentration needed for an effect of 90%. The term clearance denotes the rate of elimination divided by the concentration. High values mean efficient removal, low ones inefficient removal. For orientation: AUC means concentration integrated over time. Lower therefore signals low exposure. The bioavailability is the share of a dose that reaches the circulation, judged against a reference dose that is usually intravenous. As usually defined, the half-life is the time needed for the level to fall by half in the phase considered. Read a low half-life as fast loss. As a reminder, the Cmax is the highest concentration seen after dosing.
